Measured values as given in article PMC6753935 (Journal of Clinical and Translational Science, 2019).
Where two headings read alike, the source gives them in different places.

Tests used:
[1] = test system: human platelets in platelet-rich plasma (PRP); experiment: In vitro platelet aggregation in PRP of healthy human volunteers; assay type: cell-based
In short: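 Healthy donors' venous blood was anticoagulated with citrate (0.38% final), PPACK (0.1 or 0.3 mM final) or heparin (15.8 USP U/ml). PRP was spun at 650 × g for 4 min at room temperature. Aspirin 0.83 mM final for 10 min, then test compound (0.01–3 µM final) for 20 min. Aggregation induced by arachidonic acid 1.5 mM or ADP 5 µM. IC50 from initial-slope inhibition by Hill-equation fit.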

[2] = test system: platelets in platelet-rich plasma (PRP); experiment: Light transmission platelet aggregation, RUC-4 IC50 in NHP PRP; assay type: cell-based, cynomolgus monkey (Macaca fascicularis); conditions: read-out: RUC-4 IC50 for platelet aggregation in NHP, mean ± SD; 5 µM ADP, citrated PRP, initial slope, 4 animals
[3] = Pharmacokinetics: RUC-4 whole blood concentrations after IM, SC; assay type: in vivo, cynomolgus monkey (Macaca fascicularis); conditions: for Bioavailability: compared to IV
In short: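 Six male monkeys (two per dose: 1, 1.93, 3.86 mg/kg) received single IV, IM or SC injections (0.064 ml/kg; SC into the abdomen). Repeat arms spanned ~6 months with washout. Blood was sampled pre-dose and at 5–270 min, plus 1 min post-IV. Whole-blood levels measured by LC-MS/MS (HILIC; quadratic curve 5–5000 ng/ml). Non-compartmental analysis; bioavailability relative to IV.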

[4] = test system: platelets in platelet-rich plasma (PRP); experiment: ADP-induced platelet aggregation in PRP from NHPs dosed with RUC-4 IM; assay type: in vivo, cynomolgus monkey (Macaca fascicularis)
In short: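 Six adult male monkeys (3.6–4.8 y; two per dose) got a single unsedated IM injection (0.064 ml/kg) at 1, 1.93 or 3.86 mg/kg. Citrated blood was drawn pre-dose and at 30, 120 and 270 min, plus ~27 h at the top dose. PRP was adjusted to 3 × 10^5/μl with PPP. Light-transmission aggregation at 37°C with stirring, 5 µM ADP. Percent inhibition of the initial slope versus untreated sample.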

[5] = Clinical pathology: complete blood counts; assay type: in vivo, cynomolgus monkey (Macaca fascicularis); conditions: arms 1, 2 and 5
In short: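 Same six male monkeys, dosed IM, IV or SC across five arms. EDTA blood for complete counts was drawn pre-dose and at 30, 120 and 270 min post-dose in arms 1–2. Sampling was pre-dose and 15 min in arm 3, 45 min in arm 4, and 120 min in arm 5. Hematocrit and platelet count were recorded.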

αIIbβ3 = αIIbβ3 (Homo sapiens, UniProt P05106+P08514); assay type: cell-based; conditions: five donors, p < 0.0001
Sequence of αIIbβ3 (P08514 32-887 limits assumed): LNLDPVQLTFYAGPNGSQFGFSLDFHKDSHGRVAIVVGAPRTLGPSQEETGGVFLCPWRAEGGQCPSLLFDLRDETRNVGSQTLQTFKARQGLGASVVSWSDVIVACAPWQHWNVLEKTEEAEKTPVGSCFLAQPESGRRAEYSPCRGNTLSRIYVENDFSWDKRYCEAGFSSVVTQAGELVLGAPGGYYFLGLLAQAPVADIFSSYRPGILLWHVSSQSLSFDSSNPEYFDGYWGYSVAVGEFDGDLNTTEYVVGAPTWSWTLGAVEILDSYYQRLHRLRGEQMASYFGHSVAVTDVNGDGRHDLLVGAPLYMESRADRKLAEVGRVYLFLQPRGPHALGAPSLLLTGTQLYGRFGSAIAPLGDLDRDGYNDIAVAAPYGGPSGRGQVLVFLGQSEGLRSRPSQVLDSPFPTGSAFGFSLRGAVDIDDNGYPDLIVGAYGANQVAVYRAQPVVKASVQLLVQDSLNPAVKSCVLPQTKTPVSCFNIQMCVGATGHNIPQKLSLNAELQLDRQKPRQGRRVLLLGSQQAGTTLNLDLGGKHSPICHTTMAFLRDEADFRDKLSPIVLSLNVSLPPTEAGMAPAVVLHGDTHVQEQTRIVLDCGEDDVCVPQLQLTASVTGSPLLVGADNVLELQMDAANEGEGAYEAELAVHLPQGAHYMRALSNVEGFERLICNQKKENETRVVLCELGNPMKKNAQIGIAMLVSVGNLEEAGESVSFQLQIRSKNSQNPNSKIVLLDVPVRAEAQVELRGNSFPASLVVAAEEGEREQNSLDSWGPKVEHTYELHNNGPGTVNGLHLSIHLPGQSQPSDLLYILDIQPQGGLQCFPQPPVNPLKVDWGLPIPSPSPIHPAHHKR
Sequence of αIIbβ3 (P08514 891-1039 partner limits assumed): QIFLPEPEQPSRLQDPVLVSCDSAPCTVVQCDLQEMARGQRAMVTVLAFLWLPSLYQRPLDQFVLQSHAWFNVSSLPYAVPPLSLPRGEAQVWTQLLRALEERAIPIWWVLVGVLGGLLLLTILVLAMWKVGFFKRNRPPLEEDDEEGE
Sequence of αIIbβ3 (P05106 27-788): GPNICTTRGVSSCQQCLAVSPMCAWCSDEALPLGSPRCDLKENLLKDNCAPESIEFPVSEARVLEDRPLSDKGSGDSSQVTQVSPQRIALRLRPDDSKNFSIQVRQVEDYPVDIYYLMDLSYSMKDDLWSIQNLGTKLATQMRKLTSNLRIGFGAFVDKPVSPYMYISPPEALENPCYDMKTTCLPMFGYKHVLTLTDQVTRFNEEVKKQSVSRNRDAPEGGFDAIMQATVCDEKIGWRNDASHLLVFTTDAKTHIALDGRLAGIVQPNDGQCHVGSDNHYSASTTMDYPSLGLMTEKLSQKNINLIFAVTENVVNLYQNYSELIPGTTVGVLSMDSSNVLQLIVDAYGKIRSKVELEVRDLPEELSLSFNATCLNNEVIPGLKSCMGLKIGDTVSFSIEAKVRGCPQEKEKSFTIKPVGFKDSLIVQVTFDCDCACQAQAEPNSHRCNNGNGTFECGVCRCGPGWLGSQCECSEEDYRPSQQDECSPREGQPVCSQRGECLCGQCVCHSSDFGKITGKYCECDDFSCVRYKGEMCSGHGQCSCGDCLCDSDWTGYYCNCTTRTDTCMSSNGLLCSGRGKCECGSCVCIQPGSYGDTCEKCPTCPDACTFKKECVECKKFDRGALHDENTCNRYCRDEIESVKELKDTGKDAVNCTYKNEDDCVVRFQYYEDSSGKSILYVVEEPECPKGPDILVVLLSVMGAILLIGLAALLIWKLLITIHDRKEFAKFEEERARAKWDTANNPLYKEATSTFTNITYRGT

CC(=O)Oc1ccccc1C(=O)O [Aspirin, acetyl salicylic acid, reference compound]
Effect on arachidonic-acid-induced platelet aggregation ([1]; aspirin 0.83 mM, arachidonic acid 1.5 mM, citrated PRP): eliminated

NCC(=O)Nc1cncc(-c2nn3c(=O)cc(N4CCNCC4)nc3s2)c1 [RUC-4]
IC50 [2]: 807 ± 231 nM
Time to peak level ([3]; 1.0 mg/kg SC): 15 min
Time to peak blood levels ([3]; IM): ≤ 5 min
T1/2 ([3]; IM 1.00 mg/kg): 16.8 min
Whole blood level ([3]; IM 1.00 mg/kg, 5 minutes): 3.415 µM
Whole blood level ([3]; IM 1.00 mg/kg, 15 minutes): 2.118 µM
Whole blood level ([3]; IM 1.00 mg/kg, 30 minutes): 0.164 µM
Whole blood level ([3]; IM 1.00 mg/kg, 45 minutes): 0.236 µM
Whole blood level ([3]; IM 1.00 mg/kg, 120 minutes): < 0.008 µM
Whole blood level ([3]; IM 1.00 mg/kg, 270 minutes): < 0.007 µM
Bioavailability ([3]; IM 1.00 mg/kg): 1.2
T1/2 ([3]; IM 1.93 mg/kg): 16.8 min
Whole blood level ([3]; IM 1.93 mg/kg, 5 minutes): 3.796 µM
Whole blood level ([3]; IM 1.93 mg/kg, 15 minutes): 3.692 µM
Whole blood level ([3]; IM 1.93 mg/kg, 30 minutes): 0.297 µM
Whole blood level ([3]; IM 1.93 mg/kg, 45 minutes): 0.333 µM
Whole blood level ([3]; IM 1.93 mg/kg, 120 minutes): 0.008 µM
Whole blood level ([3]; IM 1.93 mg/kg, 270 minutes): < 0.007 µM
Bioavailability ([3]; IM 1.93 mg/kg): 0.80
T1/2 ([3]; IM 3.86 mg/kg): 31.8 min
Whole blood level ([3]; IM 3.86 mg/kg, 5 minutes): 16.009 µM
Whole blood level ([3]; IM 3.86 mg/kg, 15 minutes): 8.783 µM
Whole blood level ([3]; IM 3.86 mg/kg, 30 minutes): 0.837 µM
Whole blood level ([3]; IM 3.86 mg/kg, 45 minutes): 0.952 µM
Whole blood level ([3]; IM 3.86 mg/kg, 120 minutes): 0.016 µM
Whole blood level ([3]; IM 3.86 mg/kg, 270 minutes): < 0.007 µM
Bioavailability ([3]; IM 3.86 mg/kg): 0.88
Time to peak levels ([3]; IM and SC, all doses except 1.0 mg/kg SC): ≤ 5 min
Time to peak blood levels ([3]; SC): ≤ 5 min
T1/2 ([3]; SC 1.00 mg/kg): 33.6 min
Whole blood level ([3]; SC 1.00 mg/kg, 5 minutes): 0.746 µM
Whole blood level ([3]; SC 1.00 mg/kg, 15 minutes): 0.819 µM
Whole blood level ([3]; SC 1.00 mg/kg, 30 minutes): 0.497 µM
Whole blood level ([3]; SC 1.00 mg/kg, 45 minutes): 0.241 µM
Whole blood level ([3]; SC 1.00 mg/kg, 120 minutes): 0.077 µM
Bioavailability ([3]; SC 1.00 mg/kg): 0.55
T1/2 ([3]; SC 1.93 mg/kg): 24.6 min
Whole blood level ([3]; SC 1.93 mg/kg, 5 minutes): 3.445 µM
Whole blood level ([3]; SC 1.93 mg/kg, 15 minutes): 3.056 µM
Whole blood level ([3]; SC 1.93 mg/kg, 30 minutes): 1.295 µM
Whole blood level ([3]; SC 1.93 mg/kg, 45 minutes): 0.551 µM
Whole blood level ([3]; SC 1.93 mg/kg, 120 minutes): 0.104 µM
Bioavailability ([3]; SC 1.93 mg/kg): 0.78
T1/2 ([3]; SC 3.86 mg/kg): 23.4 min
Whole blood level ([3]; SC 3.86 mg/kg, 5 minutes): 6.036 µM
Whole blood level ([3]; SC 3.86 mg/kg, 15 minutes): 5.310 µM
Whole blood level ([3]; SC 3.86 mg/kg, 30 minutes): 3.523 µM
Whole blood level ([3]; SC 3.86 mg/kg, 45 minutes): 1.098 µM
Whole blood level ([3]; SC 3.86 mg/kg, 120 minutes): 0.225 µM
Bioavailability ([3]; SC 3.86 mg/kg): 0.60
Average inhibition of the initial slope of platelet aggregation in the two animals tested ([4]; IM 1.00 mg/kg, 30 minutes): b (Values of whole blood RUC-4 levels corresponding to an average of >80% inhibition of the initial slope of platelet aggregation in the two animals tested.)
Average inhibition of the initial slope of platelet aggregation in the two animals tested ([4]; IM 1.00 mg/kg, 120 minutes): c (Values of whole blood RUC-4 levels corresponding to an average of 0%–80% inhibition of the initial slope of platelet aggregation in the two animals tested.)
Average inhibition of the initial slope of platelet aggregation in the two animals tested ([4]; IM 1.00 mg/kg, 270 minutes): c (Values of whole blood RUC-4 levels corresponding to an average of 0%–80% inhibition of the initial slope of platelet aggregation in the two animals tested.)
Average inhibition of the initial slope of platelet aggregation in the two animals tested ([4]; IM 1.93 mg/kg, 30 minutes): b (Values of whole blood RUC-4 levels corresponding to an average of >80% inhibition of the initial slope of platelet aggregation in the two animals tested.)
Average inhibition of the initial slope of platelet aggregation in the two animals tested ([4]; IM 1.93 mg/kg, 120 minutes): b (Values of whole blood RUC-4 levels corresponding to an average of >80% inhibition of the initial slope of platelet aggregation in the two animals tested.)
Average inhibition of the initial slope of platelet aggregation in the two animals tested ([4]; IM 1.93 mg/kg, 270 minutes): c (Values of whole blood RUC-4 levels corresponding to an average of 0%–80% inhibition of the initial slope of platelet aggregation in the two animals tested.)
Average inhibition of the initial slope of platelet aggregation in the two animals tested ([4]; IM 3.86 mg/kg, 30 minutes): b (Values of whole blood RUC-4 levels corresponding to an average of >80% inhibition of the initial slope of platelet aggregation in the two animals tested.)
Average inhibition of the initial slope of platelet aggregation in the two animals tested ([4]; IM 3.86 mg/kg, 120 minutes): b (Values of whole blood RUC-4 levels corresponding to an average of >80% inhibition of the initial slope of platelet aggregation in the two animals tested.)
Average inhibition of the initial slope of platelet aggregation in the two animals tested ([4]; IM 3.86 mg/kg, 270 minutes): c (Values of whole blood RUC-4 levels corresponding to an average of 0%–80% inhibition of the initial slope of platelet aggregation in the two animals tested.)
Inhibition of the initial slope of aggregation in response to ADP ([4]; IM, all samples with whole blood RUC-4 concentration ≥ ~8 nM): > 80%
Inhibition of the initial slope of ADP-induced aggregation ([4]; IM, all three doses (1.0, 1.93, 3.86 mg/kg), 30 minutes post-dosing): > 80%
Reductions in hematocrit, assessment [5]: considered consistent with the blood drawing from the animals
Platelet counts, trend ([5]; possible exception animal 4 at 1.93 mg/kg IM): did not demonstrate obvious drug-related trends by dose or time after administration
Difference in RUC-4 IC50, citrate versus heparin and PPACK ([1]; lower IC50 in PRP from citrate-anticoagulated blood): approximately twofold
IC50 ([1]; read-out: RUC-4 IC50, 20 µM TRAP, blood anticoagulated with PPACK (0.3 mM), n = 4): 122 ± 17 nM
IC50 ([1]; read-out: RUC-4 IC50, 20 µM TRAP, blood anticoagulated with heparin (15.8 U/ml), n = 4): 111 ± 7 nM
IC50 ([1]; read-out: RUC-4 IC50, 20 µM TRAP, blood anticoagulated with sodium citrate (0.38%), n = 4): 66 ± 25 nM
IC50 ([1]; read-out: RUC-4 IC50, ADP 20 µM, blood anticoagulated with PPACK (0.1 mM), n = 5): 102 ± 22 nM
IC50 ([1]; read-out: RUC-4 IC50, ADP 20 µM, blood anticoagulated with sodium citrate (0.38%), n = 5): 54 ± 13 nM
IC50 ([1]; read-out: RUC-4 IC50, ADP (5 µM), aspirin (0.83 mM), mean of 5 patients): 37 nM
IC50 ([1]; read-out: RUC-4 IC50, ADP (5 µM), aspirin (0.83 mM), patient 1): 41 nM
IC50 ([1]; read-out: RUC-4 IC50, ADP (5 µM), aspirin (0.83 mM), patient 2): 33 nM
IC50 ([1]; read-out: RUC-4 IC50, ADP (5 µM), aspirin (0.83 mM), patient 3): 32 nM
IC50 ([1]; read-out: RUC-4 IC50, ADP (5 µM), aspirin (0.83 mM), patient 4): 43 nM
IC50 ([1]; read-out: RUC-4 IC50, ADP (5 µM), aspirin (0.83 mM), patient 5): 37 nM
IC50 ([1]; read-out: RUC-4 IC50, ADP (5 µM), vehicle, mean of 5 patients): 40 nM
IC50 ([1]; read-out: RUC-4 IC50, ADP (5 µM), vehicle, patient 1): 52 nM
IC50 ([1]; read-out: RUC-4 IC50, ADP (5 µM), vehicle, patient 2): 38 nM
IC50 ([1]; read-out: RUC-4 IC50, ADP (5 µM), vehicle, patient 3): 34 nM
IC50 ([1]; read-out: RUC-4 IC50, ADP (5 µM), vehicle, patient 4): 47 nM
IC50 ([1]; read-out: RUC-4 IC50, ADP (5 µM), vehicle, patient 5): 31 nM
IC50 ([1]; read-out: RUC-4 IC50, arachidonic acid (1.5 mM), vehicle, mean of 5 patients): 61 nM
IC50 ([1]; read-out: RUC-4 IC50, arachidonic acid (1.5 mM), vehicle, patient 1): 67 nM
IC50 ([1]; read-out: RUC-4 IC50, arachidonic acid (1.5 mM), vehicle, patient 2): 52 nM
IC50 ([1]; read-out: RUC-4 IC50, arachidonic acid (1.5 mM), vehicle, patient 3): 41 nM
IC50 ([1]; read-out: RUC-4 IC50, arachidonic acid (1.5 mM), vehicle, patient 4): 72 nM
IC50 ([1]; read-out: RUC-4 IC50, arachidonic acid (1.5 mM), vehicle, patient 5): 71 nM
IC50 ([1]; read-out: RUC-4 IC50 for ADP-induced aggregation, ADP 5 µM, aspirin-treated platelets (0.83 mM), citrated PRP): 37 ± 5 nM
Average correlation between inhibition of platelet aggregation and inhibition of PAC-1 binding (αIIbβ3): 0.96
Clinical observations (IM, similar at all doses, all animals): some minor bruising and red, raised areas limited to site of injection (thigh) or venipuncture
Clinical observations (IV 1.93 mg/kg, one animal in arm 2): minor nose and gingival bleeding
Clinical observations (IV 3.86 mg/kg, one animal in arm 2 and both animals in arm 3): vomited immediately after the IV injection
Clinical findings (SC, resolved by ~24 hours post-dose): red discoloration of the skin at the venipuncture and administration sites and bruising at sites of injection and inguinal areas
Tolerability (all doses, IM, IV, SC): well tolerated
